# hERG protect = hERG rescue from dofetilide block, primary screen, cell-based, CHO-hERG, FluxOR thallium flux, dofetilide IC70; Voltage-gated inwardly rectifying potassium channel KCNH2 (Homo sapiens), Q12809; dofetilide IC70 present; activation (rescue from dofetilide block), less the hit threshold, % at 10 µM; 0.51% of 310,000 active; AID 1511, 2009;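 active means activation above the mean of controls blocked by dofetilide plus 5 SD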;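 further: thallium influx through hERG after potassium depolarization seen as dye fluorescence rise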
# KCNQ1 pot = potentiators or activators of KCNQ1 channel, primary screen, cell-based, thallium flux, high-throughput | 0.35% of 310,000 active | CHO-K1 KCNQ1, thallium flux FluxOR fluorescence; hits give high values | B-score at 10 µM | Potassium voltage-gated channel subfamily KQT member 1 (Homo sapiens), P51787;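 active means fluorescence ratio B-score, a plate-corrected score, at least three library SD, with initial intensity B-score within 5 SD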
#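 Assay system: CHO-K1 cells stably expressing KCNQ1. Medium: assay buffer for compound exposure, DMSO matched across wells. Timing: 37 °C overnight plating, 90-min dark dye load, 20-min compound pretreatment. Signal: kinetic FluxOR fluorescence, 10 s baseline plus 110 s post-stimulus.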
# KCNK9 block = KCNK9 potassium channel inhibitors, primary screen, HEK293 cells, thallium flux | 1.2% of 310,000 active | Potassium channel subfamily K member 9 (Homo sapiens), Q9NPC2 | B-score at 10 µM | FluxOR thallium flux fluorescence; hits give low values;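 active means ratio B-score over 3 SD below the library mean, with starting fluorescence within 5 SD of its mean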;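 further: negative B-score means less thallium flux so channel inhibition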
# Target sequence (Q9NPC2 whole entry, looked up): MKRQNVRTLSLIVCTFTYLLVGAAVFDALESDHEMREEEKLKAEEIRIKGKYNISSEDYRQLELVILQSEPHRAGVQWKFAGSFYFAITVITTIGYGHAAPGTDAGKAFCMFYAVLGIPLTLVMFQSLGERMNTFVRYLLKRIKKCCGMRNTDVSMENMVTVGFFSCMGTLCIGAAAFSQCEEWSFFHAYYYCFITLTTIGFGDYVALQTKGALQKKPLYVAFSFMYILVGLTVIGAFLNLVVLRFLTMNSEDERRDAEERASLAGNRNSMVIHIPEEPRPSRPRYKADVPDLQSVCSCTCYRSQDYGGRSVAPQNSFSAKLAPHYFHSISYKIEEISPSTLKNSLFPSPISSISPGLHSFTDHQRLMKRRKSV
# KCNQ1 block = inhibitors of human KCNQ1 channel, primary screen, cell-based, thallium flux, high-throughput. Potassium voltage-gated channel subfamily KQT member 1 (Homo sapiens), P51787. CHO-K1 KCNQ1, FluxOR thallium flux fluorescence; hits give high values. B-score at 10 µM. 1.3% of 310,000 active. AID 2642, 2010;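 active means compounds whose thallium flux B-score, printed positive for inhibition, exceeds three library SD while starting fluorescence stays within three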;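 further: channel opened by potassium depolarization with thallium stimulus after 20 min compound exposure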
# Cl transport mod = KCC2 cotransporter modulators, thallium flux, primary screen, cell-based, HEK293 KCC2, FluoZin-2 fluorescence, MLSMR | Solute carrier family 12 member 5 (Homo sapiens), Q9H2X9 | KCC2 cells, thallium flux FluoZin-2 fluorescence | 2.2% of 190,000 active | B-score of Tl+ flux slope (higher = more flux/activation; lower = inhibition) at 10 µM;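 active means thallium flux slope and its plate-corrected score both differing from the plate sample mean at a set confidence after two filtering rounds, in either direction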;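 further: slope of fluorescence scaled to starting intensity during 10 to 20 s after thallium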
# KCNK3 inh = human KCNK3 channel inhibitors, primary screen, CHO cells, FluxOR thallium flux, B-score. B-score at 10 µM. FluxOR fluorescence; hits give low values. Potassium channel subfamily K member 3 (Homo sapiens), O14649. 0.84% of 340,000 active. AID 602410, 2012;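 active means B-score under library mean minus 4 SD, starting fluorescence ratio at most library mean plus 5 SD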;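 further: more negative B-score means stronger inhibition of thallium flux through KCNK3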
# Starred values were filed as active, the others as inactive; i = inactive; · = no result shown. Most compounds without a hit are left out; they make up all but 4.1% or so of the library.
SMILES,hERG protect,KCNQ1 pot,KCNK9 block,KCNQ1 block,Cl transport mod,KCNK3 inh
CC(c1ccco1)N(C(=O)COc1ccc(Cl)cc1Cl)c1ccccn1 (centres undefined),-6,i,-8.1*,6*,·,i
CCN(CC1CCCO1)C(=O)c1cc(COc2ccccc2SC)on1 (centres undefined),-5,i,i,i,·,i
O=C(N/N=C\c1ccc(-c2ccccc2[N+](=O)[O-])o1)C1COc2ccccc2O1 (centres undefined),-20,i,-6.8*,i,-0.31,i
Cc1ccc(OCC(=O)NC(=S)Nc2cccc(C)n2)cc1,-6,i,i,i,8.4*,i
COc1cc(C(=O)Nc2cc(C(F)(F)F)ccc2N2CCOCC2)ccc1OCC(=O)N1CCOCC1,-13,i,i,i,·,i
COc1ccc(-c2csc(N(CC3CCCO3)C(=O)c3ccc(C)cc3)n2)cc1 (centres undefined),-11,i,i,i,0.06,i
CCOC(=O)c1sc(NC(=O)CSc2nnc(C)s2)c(C(=O)OCC)c1C,-7,i,-6.8*,i,-2.1,i
CCC/C=C(\CCC)C(NC(=O)c1ccc(C(=O)OC)cc1)c1ccc(C(=O)OC)cc1 (centres undefined),-4,i,i,6*,·,·
CN(C)CCCN(C(=O)c1cc(-c2cccs2)nc2ccccc12)c1nc2c(F)cccc2s1,-29,i,i,6*,·,i
Cc1cc(C)cc(C(=O)NC(CC(N)=O)c2ccc(N3CCCCCC3)c([N+](=O)[O-])c2)c1 (centres undefined),-9,i,i,7*,·,i
CCc1nc2oc3ccc(C)cc3c(=O)c2cc1C(=O)OC,-8,i,i,i,·,i
NC(=O)CSc1nc(N)c2c3c(sc2n1)CCCCC3,-11,i,i,i,-1.1,i
CCOC(=O)c1[nH]c2ccccc2c1NC(=O)NC1CCCCC1,-1,i,i,i,·,i
CCOc1ccc(NC(=O)C2CC(=O)N(c3ccc4c(c3)OCCO4)C2)cc1OCC (centres undefined),-12,i,i,i,·,i
O=S(=O)(c1ccc(SCc2ccc(Br)cc2)nc1)N1CCCCC1,·,·,·,·,·,-10*
COC(=O)C1=NN(C(=O)c2cccc(Cl)c2)C(O)(C(C)(C)C)C1 (centres undefined),·,·,·,·,51*,i
CCN(CC)S(=O)(=O)c1ccc(N2CC(C(=O)Nc3cccc(C(=O)NC4CC4)c3)CC2=O)cc1 (centres undefined),·,·,·,·,·,i
Cc1cc(C)c2nc(NC(=O)C3CSC4(C)CCC(=O)N34)sc2c1 (centres undefined),·,·,·,·,·,i
CCCn1c(=O)c(C(=O)NCCCc2ccccc2)c(O)c2ccccc21,-6,i,i,7*,·,i
Cc1ccc2c(c1)-c1cc(C)nn1C(c1ccc3c(c1)OCO3)N2 (centres undefined),-10,i,-7.6*,i,1,i
Cc1cccc(C)c1OCCCCc1c(C)n[nH]c1C,-24,i,-8*,i,-1,i
CN(C)C=Nc1ccc2nc3c(cc2c1)[nH]c1ccccc13,-2,i,i,i,·,i
S=c1[nH]nc(C2COc3ccccc3O2)o1 (centres undefined),-1,i,i,i,-6.9*,i
O=C(CSc1nc2ccccc2s1)Nc1ccc(Cl)c(S(=O)(=O)N2CCOCC2)c1,-11,i,i,i,0.45,i
CCn1c(C)nc2cc(C(=O)NNC(=O)[C@@H](NC(=O)c3cc(OC)cc(OC)c3)C(C)C)ccc21,·,·,·,·,·,i
SMILES,hERG protect,KCNQ1 pot,KCNK9 block,KCNQ1 block,Cl transport mod,KCNK3 inh
Cc1ccc(-n2[nH]c(C)c(C=Nc3ccc(S(=O)(=O)Nc4nccs4)cc3)c2=O)cc1,-8,i,i,i,-0.49,·
COc1ccc(S(=O)(=O)N2CCOCC2)cc1C(=O)N(C)Cc1ccco1,·,·,·,·,·,i
CCCCn1c(NCc2ccccc2NS(=O)(=O)c2ccc(C)cc2)nc2ccccc21,-2,i,-7.1*,7*,1.5,i
CSc1nc(N)nc2c1ncn2CC(=O)Nc1ccc(C)c(C)c1,·,·,·,·,·,i
C=C[C@](C)(CC[C@@]1(C)C(C)CC(OC2OC(C)C(OC3OC(COC(C)=O)C(O)C(O)C3O)C(O)C2O)[C@@]2(C)C(C)=CCCC12)OC1OC(C)C(O[C@@H]2O[C@@H](C)C(O)C(O)[C@H]2O)C(O)C1O (some centres undefined),·,·,·,·,·,i
CCOc1ccc(/C=N/NC(=O)NC23CC4CC(CC(C4)C2)C3)cc1O,-21,i,i,9*,·,i
OCCN(Cc1cccnc1)Cc1ccccn1,·,·,·,·,·,i
Cc1nn(Cc2ccccc2)c(C)c1C(=O)OCC(=O)c1cc(C)n(C2CC2)c1C,-11,i,i,i,-0.84,i
CCCCn1c(NC(=S)Nc2ccccc2)nc2ccccc21,-3,i,i,i,47*,i
Fc1cccc2sc(Nc3nc4cc5c(cc4s3)OCO5)nc12,13*,i,i,i,23*,i
Cc1ccc(NC(=O)CN2C(=O)S/C(=C\c3cccn3-c3cccc(C(=O)O)c3)C2=O)cc1C,-8,i,i,i,-2.9,i
COC(=O)C1=C(C(=O)OC)[C@@H]2N(Cc3ccccc3)c3ccccc3[C@@]23C[C@@H](C(=O)OC)N(C(=O)c2cccs2)C3=N1,-2,i,-7.9*,i,-1.3,i
CCN(CC(=O)Nc1ccc(NC(C)=O)cc1)C(=O)c1cccc(N2C(=O)c3ccccc3C2=O)c1,·,·,·,·,·,i
Cc1cc(=O)n2c3c(c4c(cc13)c(CN(C)C)cc(=O)n4C)OC2,·,·,·,·,·,i
CC1=C(C)C(=O)C(CCCCC#CCCCC#CCO)=C(C)C1=O,-17,i,i,i,-2,-14*
O=[N+]([O-])c1cc(Br)c(Nc2ccccc2)c([N+](=O)[O-])c1,-6,i,i,i,·,i
O=C(NCCC1=CCCCC1)c1cccc(S(=O)(=O)N2CCCCC2)c1,-5,i,i,i,·,i
O=S(=O)(Nc1ncccn1)c1ccc(NC(=S)Nc2cccc(Cl)c2)cc1,-22,i,i,i,0.76,·
CCC(=O)NNc1nc2c(C)cc(C)cc2s1,-8,i,i,i,·,i
Cc1ccc(C(=O)Nc2ccc3c(c2)OCO3)cc1Cl,-3,i,i,i,·,i

# High-throughput results (PubChem)
